{
  "source": "paper PMC4210426",
  "about": "(The Journal of General Physiology, 2014)",
  "key": {"[1]": {"system": "CNG channels", "settings": "ref Fodor et al., 1997a,b; cited from earlier work"}, "[2]": {"system": "BK channels", "settings": "at 100 mV; ref Wilkens and Aldrich, 2006; cited from earlier work"}, "[3]": {"system": "BK channels", "assay": "bbTBA block of BK channels", "type": "cell-based", "settings": "assuming a zδ of 0.148 e assigned to the forward rate"}, "[4]": {"molecular_target": "T1, Slo1-C430S-A313C channels (Mus musculus, UniProt Q08460, A378C/C495S)", "T1 sequence (Q08460 whole entry A378C/C495S)": "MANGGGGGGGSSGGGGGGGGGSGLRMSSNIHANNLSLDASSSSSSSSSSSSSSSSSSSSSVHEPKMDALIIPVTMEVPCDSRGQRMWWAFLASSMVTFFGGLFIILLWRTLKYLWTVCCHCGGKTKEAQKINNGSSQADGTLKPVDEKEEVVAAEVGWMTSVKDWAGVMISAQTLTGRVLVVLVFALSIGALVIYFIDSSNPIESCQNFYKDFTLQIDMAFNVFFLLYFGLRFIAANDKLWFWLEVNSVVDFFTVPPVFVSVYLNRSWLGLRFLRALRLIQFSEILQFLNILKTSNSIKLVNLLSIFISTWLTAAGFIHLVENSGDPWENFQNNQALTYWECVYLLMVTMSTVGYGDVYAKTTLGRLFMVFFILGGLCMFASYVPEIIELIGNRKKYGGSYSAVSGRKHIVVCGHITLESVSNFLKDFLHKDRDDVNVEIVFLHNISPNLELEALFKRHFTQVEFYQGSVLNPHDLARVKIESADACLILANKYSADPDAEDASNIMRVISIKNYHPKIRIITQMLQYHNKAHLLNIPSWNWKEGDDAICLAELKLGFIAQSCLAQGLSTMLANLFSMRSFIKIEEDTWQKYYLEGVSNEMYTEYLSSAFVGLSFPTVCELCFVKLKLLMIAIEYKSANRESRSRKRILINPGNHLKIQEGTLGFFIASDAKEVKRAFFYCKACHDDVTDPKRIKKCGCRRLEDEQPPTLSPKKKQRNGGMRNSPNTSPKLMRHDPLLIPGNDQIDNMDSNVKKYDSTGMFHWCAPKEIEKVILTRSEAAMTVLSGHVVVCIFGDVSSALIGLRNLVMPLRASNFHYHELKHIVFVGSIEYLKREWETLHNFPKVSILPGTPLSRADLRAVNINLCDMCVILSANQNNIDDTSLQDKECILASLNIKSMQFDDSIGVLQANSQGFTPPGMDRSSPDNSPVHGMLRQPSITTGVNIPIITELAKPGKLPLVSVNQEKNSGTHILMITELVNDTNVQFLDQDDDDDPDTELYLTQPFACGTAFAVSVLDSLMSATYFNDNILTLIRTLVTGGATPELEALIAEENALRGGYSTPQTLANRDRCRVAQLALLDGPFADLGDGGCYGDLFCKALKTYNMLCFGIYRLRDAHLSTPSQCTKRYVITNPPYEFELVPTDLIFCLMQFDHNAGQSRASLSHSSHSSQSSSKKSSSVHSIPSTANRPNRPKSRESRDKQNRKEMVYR", "settings": "1 mM MTSET, ref Zhou et al., 2011, cited from earlier work"}, "[5]": {"molecular_target": "BK channels (Slo1) (Mus musculus, UniProt Q08460)", "sequence (Q08460 whole entry)": "as the sequence (Q08460 whole entry A378C/C495S) above, with C378A, S495C counted along it", "assay": "Paxilline inhibition of BK current in the presence of bbTBA or 2 M sucrose", "type": "cell-based"}, "[6]": {"settings": "cited from earlier work"}, "[7]": {"system": "BK channel G311 mutant", "settings": "ref Zhou et al., 2010; cited from earlier work"}, "[8]": {"molecular_target": "BK channel voltage sensors (mSlo1) (Mus musculus, UniProt Q08460)", "sequence (Q08460 whole entry)": "as the sequence (Q08460 whole entry A378C/C495S) above, with C378A, S495C counted along it", "assay": "Gating current measurements in inside-out macropatches", "type": "cell-based", "settings": "with 500 nM paxilline, 0 Ca^2+", "in_short": "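Inside-out macropatches from oocytes, room temperature (∼22–25°C). Pipette solution (mM): 127 TEA-OH, 125 methanesulfonic acid, 2 MgCl2, 10 HEPES, pH 7.0. Internal solution (mM): 141 NMDG, 135 methanesulfonic acid, 10 HEPES, 5 EGTA, pH 7.0. Voltage commands filtered at 20 kHz. Gating currents filtered at 10 kHz and sampled at 100 kHz. P/5 subtraction of capacitive and leak currents from −80 mV holding.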"}, "[9]": {"system": "pH-regulated Slo3 K^+ channel", "settings": "cited from earlier work"}, "[10]": {"molecular_target": "T2, BK channels (mSlo1) (Mus musculus, UniProt Q08460)", "T2 sequence (Q08460 whole entry)": "as the sequence (Q08460 whole entry A378C/C495S) above, with C378A, S495C counted along it", "assay": "NPo measurements at negative potentials in macropatches", "type": "cell-based"}, "[11]": {"molecular_target": "T2, BK channels (mSlo1)", "type": "cell-based", "in_short": "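Oocyte inside-out patches at ∼22–25°C. Pipette (mM): 140 K-methanesulfonate, 20 KOH, 10 HEPES, 2 MgCl2, pH 7.0. Cytosolic Ca2+ buffered with 5 mM HEDTA (10 µM) or unbuffered (300 µM). Test compound equilibrated for 4 min at set holding potential/Ca2+ before G-V from brief test steps. Concentration series (at least four) used steps to 160 mV at −70 to 70 mV. Hill and allosteric-scheme fits.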"}, "[12]": {"molecular_target": "T2, BK channels (mSlo1)", "assay": "Kinetics of onset of and recovery from paxilline inhibition of BK current", "type": "cell-based", "in_short": "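Oocyte inside-out patches with fast perfusion, room temperature. BK availability monitored by brief steps to 160 mV. Onset came from wash-in of 100 nM test compound at −80 mV, 300 µM Ca2+, fitted with single exponentials. Block rate was measured over 5–2,000 nM at −80 and −100 mV, with step interval cut to 0.2 s at highest concentrations. Recovery followed a switch in equilibration voltage or washout. Kd was derived from kinetic rates.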"}, "[13]": {"molecular_target": "Slo1-A313C channels (unmodified, MTSET-, MTSEA- or MTSES-modified) (Mus musculus, UniProt Q08460, A378C/C495S)", "sequence (Q08460 whole entry A378C/C495S)": "as the sequence (Q08460 whole entry A378C/C495S) above", "assay": "Paxilline block of Slo1-A313C currents before and after MTS modification", "type": "cell-based", "settings": "100 nM paxilline; for fractional block: 0 mV"}, "[14]": {"molecular_target": "T1, Slo1-C430S-A313C channels", "assay": "MTSET modification of A313C in closed BK channels, without and with paxilline", "type": "cell-based", "settings": "500 nM paxilline, −80 mV, 0 Ca^2+", "in_short": "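Slo1-C430S-A313C channels in oocyte inside-out patches. 1 mM MTSET applied for 120 s at −80 mV holding in 0 Ca2+. Currents recorded with 300 µM Ca2+ before and after modification, with steps up to 200 mV. Separate control G-V sets were collected for modification without and with test compound.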"}, "[15]": {"settings": "in 100 nM paxilline, 10 µM Ca^2+, holding potential 0 mV"}, "[16]": {"settings": "with 50 nM paxilline, all solutions 10 mM DTT, n = 7 patches"}},
  "note": "“And” between values parts separate entries of the source, which are not always exact repeats. Identical values can stand only once. Like-named read-outs stand apart in the source and are kept apart here.",
  "data": [
    {"smiles": "CCCCNc1ccc(C(=O)OCCN(C)C)cc1", "note": "[tetracaine]", "values": [
      {"measurement": "affinity for closed channels relative to open channels", "setting": "[1]", "result": "~1,000 fold"}
    ]},
    {"smiles": "CCCC[N+](CCCC)(CCCC)Cc1ccc(C(=O)c2ccccc2)cc1", "note": "[bbTBA, N-(4-[benzoyl]benzyl)-N,N,N-tributylammonium]", "values": [
      {"measurement": "forward rate of block", "setting": "[2]", "result": "1.2e+08", "unit": "M⁻¹ s⁻¹"},
      {"measurement": "0-voltage forward rate", "setting": "[3]", "result": "6.7e+07", "unit": "M⁻¹ s⁻¹"}
    ]},
    {"smiles": "C[N+](C)(C)CCSS(C)(=O)=O.[Br-]", "note": "[MTSET, [2-(trimethylammonium)ethyl] MTS bromide]", "values": [
      {"measurement": "reduction in maximal conductance", "setting": "[4]; closed BK channels", "result": "> 50", "unit": "%"},
      {"measurement": "time constant of modification of A313C of closed BK channels", "setting": "[4]", "result": "~23", "unit": "s"}
    ]},
    {"smiles": "CC(C)(O)[C@H]1O[C@H]2CC[C@@]3(C)[C@@](O)(CC[C@H]4Cc5c([nH]c6ccccc56)[C@@]43C)C2=CC1=O", "note": "[paxilline]", "values": [
      {"measurement": "reduction of current", "setting": "[5]; 100 nM paxilline alone for ∼40 s, 0 mV, 10 µM Ca^2+", "result": "~80", "unit": "%"},
      {"measurement": "reduction of the number of channels blocked by paxilline", "setting": "[5]; 100 nM paxilline applied together with 100 µM bbTBA, 0 mV, 10 µM Ca^2+", "result": "~50", "unit": "%"},
      {"measurement": "inhibition of BK current", "setting": "[5]; 100 nM paxilline with 2 M sucrose in the cytosolic solution, 300 µM Ca^2+", "result": "only a weak inhibition"},
      {"measurement": "logP", "setting": "[6]", "result": 3.62},
      {"measurement": "effect of G311 mutation on paxilline inhibition", "setting": "[7]", "result": "totally abolishes paxilline inhibition"},
      {"measurement": "Vh of Qoff", "setting": "[8]", "result": "130.2 ± 9.1", "unit": "mV"},
      {"measurement": "Vh of Qon", "setting": "[8]", "result": "131.4 ± 2.1", "unit": "mV"},
      {"measurement": "z of Qoff", "setting": "[8]", "result": "0.56 ± 0.035", "unit": "e"},
      {"measurement": "z of Qon", "setting": "[8]", "result": "0.54 ± 0.025", "unit": "e"},
      {"measurement": "sensitivity to paxilline inhibition", "setting": "[9]", "result": "resistant"},
      {"measurement": "normalized NPo", "setting": "[10]; 100 nM paxilline, −80 mV, 300 µM Ca^2+", "result": "< 0.05"},
      {"measurement": "IC50", "setting": "[10]; IC50 for reduction in normalized NPo, −80 mV, Hill fit with n = 1", "result": "5.5 ± 1.1", "unit": "nM"},
      {"measurement": "inhibition at 0.1 µM", "setting": "[10]; read-out: inhibition of BK current (NPo)", "result": "> 95", "unit": "%"},
      {"measurement": "Hill coefficient n", "setting": "[10]; −80 mV, 10 or 300 µM Ca^2+, Hill fit of normalized NPo", "result": "0.85 ± 0.25"},
      {"measurement": "inhibition of current", "setting": "[11]; 10 nM paxilline, 0 mV, 10 µM Ca^2+ (Po <0.02), 4 min", "result": "over half"},
      {"measurement": "inhibition of current", "setting": "[11]; 100 nM paxilline, 0 mV, 10 µM Ca^2+ (Po <0.02), 4 min", "result": "essentially complete inhibition"},
      {"measurement": "inhibition of current", "setting": "[11]; 100 nM paxilline, holding potential 80 mV, 300 µM Ca^2+, 1 min of application", "result": "almost no inhibition"},
      {"measurement": "IC50", "setting": "[11]; IC50 (Hill fit), equilibration 0 mV, 300 µM Ca^2+ (Po ∼0.65)", "result": "58.4 ± 2.9", "unit": "nM"},
      {"measurement": "IC50", "setting": "[11]; IC50 (Hill fit), equilibration 40 mV, 300 µM Ca^2+ (Po ∼0.83)", "result": "470 ± 94.9", "unit": "nM"},
      {"measurement": "IC50", "setting": "[11]; IC50 (Hill fit), equilibration 70 mV, 300 µM Ca^2+ (Po ∼0.89)", "result": "5370 ± 1000", "unit": "nM"},
      {"measurement": "IC50", "setting": "[11]; IC50 (Hill fit), equilibration −70 mV, 300 µM Ca^2+ (Po ∼0.1)", "result": "11.7 ± 1.9", "unit": "nM"},
      {"measurement": "IC50", "setting": "[11]; IC50 for paxilline, as maximal Po was approached", "result": "~10000", "unit": "nM"},
      {"measurement": "IC50", "setting": "[11]; IC50 for paxilline, channels largely closed", "result": "~10", "unit": "nM"},
      {"measurement": "reduction in the C-O equilibrium constant L(0)", "setting": "[11]; binding of one paxilline molecule", "result": "> 500", "unit": "fold"},
      {"measurement": "direct inhibition of the open state", "setting": "[11]; concentrations up to 10 µM", "result": "not directly inhibited"},
      {"measurement": "n", "setting": "[11]; fit of Scheme 1 (Eq. 1) to four equilibration conditions", "result": "1.09 ± 0.11"},
      {"measurement": "Vh of G-V curve", "setting": "[11]; [15]", "result": "24.75 ± 0.13", "unit": "mV"},
      {"measurement": "z of G-V curve", "setting": "[11]; [15]", "result": "0.86 ± 0.01", "unit": "e"},
      {"measurement": "affinity for closed conformation relative to open conformation", "setting": "[11]; model-dependent analysis (Scheme 1)", "result": "> 500 fold and ~500 fold"},
      {"measurement": "difference between closed- and open-state affinity", "setting": "[11]; model-independent analysis of IC50 vs state occupancy, and overall conclusion", "result": "~1,000 fold"},
      {"measurement": "Vh of G-V curve", "setting": "[11]; [16]", "result": "21.21 ± 1.85", "unit": "mV"},
      {"measurement": "z of G-V curve", "setting": "[11]; [16]", "result": "0.79 ± 0.07", "unit": "e"},
      {"measurement": "Kd", "setting": "[12]", "result": 12.9, "unit": "nM"},
      {"measurement": "τon, time constant of onset of inhibition by wash-in", "setting": "[12]; 100 nM paxilline, −80 mV, 300 µM Ca^2+, four patches, mean ± STD", "result": "26.3 ± 6.6", "unit": "s"},
      {"measurement": "time constant of onset of inhibition after change in equilibration condition", "setting": "[12]; constant 100 nM paxilline, 80 to −80 mV, 300 µM Ca^2+, four patches, mean ± STD", "result": "6.85 ± 1.79", "unit": "s"},
      {"measurement": "difference in recovery time constant between 20 and 100 nM paxilline", "setting": "[12]; recovery at 0 mV in the constant presence of paxilline, seven patches", "result": 1.6, "unit": "fold"},
      {"measurement": "rate of inhibition of closed channels (slope of blocking rate vs [paxilline])", "setting": "[12]; −80 and −100 mV, 300 µM Ca^2+, 5 to 2,000 nM paxilline", "result": "2e+06", "unit": "M⁻¹ s⁻¹"},
      {"measurement": "mean time constant of recovery", "setting": "[12]; −80 mV", "result": 37.0, "unit": "s"},
      {"measurement": "fractional block", "setting": "[13]; MTSEA-modified Slo1-A313C, 10 µM Ca^2+ (Po ∼0.48)", "result": "~0.5"},
      {"measurement": "inhibition relative to unmodified Slo1-A313C", "setting": "[13]; MTSES-modified Slo1-A313C (Po ∼0.12)", "result": "only slightly weaker"},
      {"measurement": "fractional block", "setting": "[13]; MTSET-modified Slo1-A313C, 10 µM Ca^2+ (Po ∼0.9)", "result": "< 0.1"},
      {"measurement": "block of Slo1-A313C current", "setting": "[13]; unmodified A313C", "result": "strong block"},
      {"measurement": "effect on MTSET modification of A313C in closed channels", "setting": "[14]; 1 mM MTSET for 120 s", "result": "no difference in modification with or without paxilline"},
      {"measurement": "inhibition of BK current during MTSET application", "setting": "[14]", "result": "completely inhibited"}
    ]},
    {"smiles": "OC[C@H]1O[C@@](CO)(O[C@H]2O[C@H](CO)[C@@H](O)[C@H](O)[C@H]2O)[C@@H](O)[C@@H]1O", "note": "[sucrose]", "values": [
      {"measurement": "Vh of activation", "setting": "[5]; with 2 M sucrose, 300 µM Ca^2+, tail currents at −120 mV", "result": "−12.8 ± 3.3", "unit": "mV"}
    ]}
  ]
}
